Columns and labels:
[1] = Inhibition of beta lactamase KPC-2 in Klebsiella pneumoniae using nitrocefin as substrate preincubated for 10 mins followed by substrate addition
Outline: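 KPC-2 was preincubated with cyclic boronate for 10 min in 10 mM HEPES pH 7.5, 150 mM NaCl at 25 °C. 50 μM nitrocefin was then added and initial hydrolysis rates were read at 486 nm. IC50 was derived from the inhibitor concentration dependence of these rates. Inhibitor stocks were 100 mM in DMSO, diluted in buffer.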

[2] = Inhibition of beta lactamase KPC-2 in Klebsiella pneumoniae assessed as apparent inhibition constant using nitrocefin as substrate measured without preincubation by Dixon plot analysis; conditions: read-out: Ki(app)
Outline: (§1)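 Direct competition assays at 25 °C in 10 mM HEPES pH 7.5, 150 mM NaCl. A range of cyclic boronate concentrations was mixed with 50 μM nitrocefin, and the reaction was started by adding 1 nM KPC-2. Nitrocefin hydrolysis was followed at 486 nm (Δε 20 500 M-1 cm-1). Kiapp and k2/K were both taken from these competition data. Inhibitor stocks were 100 mM in DMSO, diluted in buffer.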

Klebsiella pneumoniae [3] = assay: Inhibition of beta lactamase KPC-2 in Klebsiella pneumoniae assessed as apparent second order rate constant K2/K using nitrocefin as substrate; outline: as §1
Klebsiella pneumoniae [4] = assay: Potentiation of cefepime-induced antibacterial activity against Klebsiella pneumoniae Ecl8 transfected with pUBYT vector expressing KPC-2 assessed as cefepime MIC measured after 18 to 24 hrs by CLSI protocol based broth microdilution assay (Rvb >=256 ug/ml); format: functional; conditions: time hrs 18-24
Outline: (§2)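 Broth microdilution in cation-adjusted Mueller–Hinton broth per CLSI, triplicate; K. pneumoniae Ecl8 carrying pUBYT with blaKPC-2 under the ISKpn7 promoter. β-Lactam serially diluted with inhibitor fixed at 4 mg per liter (diluted from 100 mM DMSO stock). Incubated at 37 °C for 18 to 24 hours; growth read as absorbance at 600 nm.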

Klebsiella pneumoniae [5] = assay: Potentiation of meropenem-induced antibacterial activity against Klebsiella pneumoniae Ecl8 transfected with pUBYT vector expressing KPC-2 assessed as meropenem MIC measured after 18 to 24 hrs by CLSI protocol based broth microdilution assay (reference value: 16 ug/ml); format: functional; conditions: time hrs 18-24; outline: as §2
Klebsiella pneumoniae [6] = assay: Irreversible inhibition of beta lactamase KPC-2 in Klebsiella pneumoniae assessed as off-rate constant using nitrocefin as substrate preincubated for 30 mins followed by substrate addition
Outline: (§3)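 Jump-dilution off-rate assay. 1 μM KPC-2 was preincubated with 8 μM cyclic boronate for 30 min at room temperature, then serially diluted to a final KPC-2 concentration of 500 pM. 50 μM nitrocefin was added and recovery of hydrolysis was monitored at 486 nm in 10 mM HEPES pH 7.5, 150 mM NaCl. koff and half-life were derived from the recovery.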

Klebsiella pneumoniae [7] = assay: Inhibition of beta lactamase KPC-2 in Klebsiella pneumoniae assessed as irreversible covalent complex formation by measuring half life using nitrocefin as substrate; outline: as §3

## NCCN[C@H]1CC[C@H](CC(=O)N[C@H]2Cc3cccc(C(=O)O)c3OB2O)CC1
[1]
  IC50: 37 nM
[2]
  Ki: 1300 nM
Klebsiella pneumoniae [3]
  K: 1 10^4/M/s
Klebsiella pneumoniae [4]
  MIC: ≤ 0.125 µg/mL
Klebsiella pneumoniae [5]
  MIC: ≤ 0.125 µg/mL

## O=C(NC1CCNCC1)[C@@H]1CC[C@@H]2CN1C(=O)N2OS(=O)(=O)O [RELEBACTAM]
[2]
  Ki: 1200 nM
Klebsiella pneumoniae [6]
  K: 0.00087 s⁻¹

## O=C(O)C[C@@H]1CC[C@H](NC(=O)Cc2cccs2)B(O)O1 [VABORBACTAM]
[1]
  IC50: 35 nM
[2]
  Ki: 8500 nM
Klebsiella pneumoniae [3]
  K: 6.7 10^2/M/s
Klebsiella pneumoniae [6]
  K: 0.00016 s⁻¹
Klebsiella pneumoniae [7]
  T1/2: 1.2 h
Klebsiella pneumoniae [4]
  MIC: ≤ 0.125 µg/mL
Klebsiella pneumoniae [5]
  MIC: ≤ 0.125 µg/mL
